Assay [1] concerns Pseudomonas aeruginosa. In words: Antimicrobial activity against Pseudomonas aeruginosa PA14 assessed as inhibition of biofilm formation after 24 hrs by spectrophotometry. In kind it is functional, organism-based. The conditions noted are these: PA14, 24 h. Summed up:
(§1)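 Static peg-lid biofilm prevention assay. Twofold serial dilutions in TSB diluted 1/20, 2–3 repeats per compound. Overnight S. Typhimurium ATCC14028 (LB-grown) or P. aeruginosa PA14 (TSB-grown) cultures were diluted 1:100, giving ~10^6 cells/well, then incubated 24 h at 25 °C without shaking. Pegs were PBS-washed, stained 30 min with 0.1% crystal violet, extracted with 30% acetic acid and read at OD570. IC50 was fitted from the concentration gradient.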

Assay [2] concerns Pseudomonas aeruginosa. In words: Antimicrobial activity against Pseudomonas aeruginosa PA14 assessed as inhibition of biofilm formation at 25 to 50 uM after 24 hrs by spectrophotometry. Type of assay: functional. Summed up: as §1
The test system of assay [3] is Salmonella typhimurium. Description: Antimicrobial activity against Salmonella Typhimurium ATCC 14028 assessed as inhibition of biofilm formation after 24 hrs by spectrophotometry. In kind it is functional, organism-based, Salmonella enterica subsp. enterica serovar Typhimurium. The conditions noted are these: Salmonella enterica, ATCC 14028, 24 h. Summed up: as §1

Assay [4] relates to Pseudomonas aeruginosa. In words: Antimicrobial activity against Pseudomonas aeruginosa PA14 assessed as inhibition of planktonic cell growth at IC50 after 24 hrs by […]. In kind it is functional, organism-based. Summed up:
(§2)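 Planktonic growth was followed by Bioscreen growth curves, not by crystal violet. Overnight cultures were diluted 1:200 in TSB 1/20 and received compound serially diluted in DMSO or EtOH, in triplicate, with solvent controls. Plates were shaken at 25 °C for at least 24 h, reading A600 every 15 min.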

The subject of assay [5] is Salmonella typhimurium. In words: Antimicrobial activity against Salmonella Typhimurium ATCC 14028 assessed as inhibition of planktonic cell growth at IC50 after 24 hrs by […]. In kind it is functional, organism-based. To be noted: Salmonella enterica subsp. enterica serovar Typhimurium. Summed up: as §2
Assay [6] relates to Pseudomonas aeruginosa. Description: Antimicrobial activity against Pseudomonas aeruginosa PA14 assessed as inhibition of planktonic cell growth at 80 uM after 24 hrs by […]. Type of assay: functional, organism-based. Put shortly: as §2
The subject of assay [7] is Salmonella typhimurium. Description: Antimicrobial activity against Salmonella Typhimurium ATCC 14028 assessed as inhibition of planktonic cell growth at 80 uM after 24 hrs by […]. Type of assay: functional, organism-based. The conditions noted are these: Salmonella enterica subsp. enterica serovar Typhimurium. Put shortly: as §2
Assay [8] relates to Salmonella typhimurium. Description: Antimicrobial activity against Salmonella Typhimurium ATCC 14028 assessed as inhibition of planktonic cell growth at 20 uM after 24 hrs by […]. In kind it is functional, organism-based. The conditions noted are these: Salmonella enterica subsp. enterica serovar Typhimurium. Put shortly: as §2
In assay [9] the test system is Salmonella typhimurium. In words: Antimicrobial activity against Salmonella Typhimurium ATCC 14028 assessed as inhibition of planktonic cell growth at 200 uM after 24 hrs by […]. Type of assay: functional, organism-based. The conditions noted are these: Salmonella enterica subsp. enterica serovar Typhimurium. Put shortly: as §2
The test system of assay [10] is Pseudomonas aeruginosa. In words: Antimicrobial activity against Pseudomonas aeruginosa PA14 assessed as inhibition of planktonic cell growth at 40 uM after 24 hrs by […]. In kind it is functional, organism-based. Summed up:
as §2

Assay [11] deals with Salmonella typhimurium. Description: Antimicrobial activity against Salmonella Typhimurium ATCC 14028 assessed as inhibition of planktonic cell growth at 40 uM after 24 hrs by […]. In kind it is functional, organism-based. The conditions noted are these: Salmonella enterica subsp. enterica serovar Typhimurium. Summed up:
as §2

The subject of assay [12] is Pseudomonas aeruginosa. In words: Antimicrobial activity against Pseudomonas aeruginosa PA14 assessed as inhibition of planktonic cell growth at 5 uM after 24 hrs by […]. In kind it is functional, organism-based. Summed up: as §2
Assay [13] deals with Pseudomonas aeruginosa. In words: Antimicrobial activity against Pseudomonas aeruginosa PA14 assessed as inhibition of planktonic cell growth at 100 uM after 24 hrs by […]. In kind it is functional, organism-based. Put shortly:
as §2

Assay [14] concerns Pseudomonas aeruginosa. In words: Antimicrobial activity against Pseudomonas aeruginosa PA14 assessed as inhibition of planktonic cell growth at 20 uM after 24 hrs by […]. In kind it is functional, organism-based. Put shortly: as §2
In assay [15] the test system is Salmonella typhimurium. Description: Antimicrobial activity against Salmonella Typhimurium ATCC 14028 assessed as inhibition of planktonic cell growth at 150 uM after 24 hrs by […]. In kind it is functional, organism-based. The conditions noted are these: Salmonella enterica subsp. enterica serovar Typhimurium. Put shortly: as §2
The subject of assay [16] is Pseudomonas aeruginosa. Description: Antimicrobial activity against Pseudomonas aeruginosa PA14 assessed as inhibition of planktonic cell growth at 10 uM after 24 hrs by […]. Type of assay: functional, organism-based. Summed up:
as §2

The text below walks through data of ChEMBL document CHEMBL1811868, “Structure-activity relationship of 2-hydroxy-2-aryl-2,3-dihydro-imidazo[1,2-a]pyrimidinium salts and 2N-substituted 4(5)-aryl-2-amino-1H-imidazoles as inhibitors of biofilm formation by Salmonella Typhimurium and Pseudomonas aeruginosa” (Bioorg Med Chem, 2011).

Active and inactive are the calls of the source. Unless noted, the rule behind the calls is not given here.

Turning to `CCCCCCCCCCCCCCN1c2nccc[n+]2C[C@@]1(O)c1ccccc1.[Br-]`, the IC50 (commonly the concentration at which inhibition is half-maximal) in assay [1] was more than 800 µM; in [3], 180 µM. In addition, in assay [2], the growth inhibition (GI) is more than 25%.

Regarding `CCCCNc1ncc(-c2ccc(OC)cc2)[nH]1`, the IC50 worked out at 46.3 µM in [1] and 52.6 µM in assay [3]. Also, the “growth inhibition (GI)” value in [4], in assay [5], in [6] and in assay [7] was “inactive” in each case.

Consider `CCCCCCCCCCCN1c2nccc[n+]2C[C@@]1(O)c1ccc(Cl)cc1.[Br-]`, for which the results for the IC50 in assay [1] and in assay [3] were more than 800 µM and 61.9 µM, respectively. Moreover, the growth inhibition (GI) in assay [2] was more than 25%.

Turning to `CCCCCCCCCCCCCN1c2nccc[n+]2C[C@@]1(O)c1ccccc1.[Br-]`, the results for the IC50 in [1] and in [3] were more than 800 µM and 81.6 µM, respectively. For the same compound, the growth inhibition (GI) in assay [2] is more than 25%.

Regarding `O=[N+]([O-])c1ccc(-c2cnc(NC3CCCC3)[nH]2)cc1`, the IC50 in assay [1] was 20.2 µM; in [3], 11.8 µM. The “growth inhibition (GI)” value in assay [4], in assay [5] and in assay [8] was “inactive” each time.

In the case of `Nc1ncc(-c2ccc(F)cc2)[nH]1`, the “growth inhibition (GI)” value in assay [4], in [5], in [9] and in assay [10] was “inactive” each time.

`CC(C)CNc1ncc(-c2ccc(Br)cc2)[nH]1`: the IC50 turned out to be 1.2 µM in assay [1] and 2.9 µM in assay [3]. In addition, the “growth inhibition (GI)” value in assay [4], in assay [5], in assay [8] and in [12] was “inactive” each time. Also, in assay [11], the “growth inhibition (GI)” value was “Active”.

With `Nc1ncc(-c2ccc([N+](=O)[O-])cc2)[nH]1`, the “growth inhibition (GI)” value in assay [4], in assay [5] and in assay [10] was “inactive” each time. The “growth inhibition (GI)” value in assay [11] and in assay [13] was “Active” in each case.

`Nc1ncc(-c2ccc(Cl)cc2)[nH]1`: the “growth inhibition (GI)” value in assay [4], in [5], in assay [11] and in assay [12] was “inactive” each time.

For `O[C@@]1(c2ccc(Cl)cc2)C[n+]2cccnc2N1C1CCCCC1`, the IC50 was 16.4 µM in assay [1] and 33 µM in assay [3]. For the same compound, the “growth inhibition (GI)” value in assay [4] was “inactive”. The “growth inhibition (GI)” value in [5], in assay [6] and in assay [7] was “Active” throughout.

As for `CC(C)CNc1ncc(-c2ccc(Cl)cc2)[nH]1`, the IC50 in [1] was 0.9 µM; in assay [3], 2 µM. Further, the “growth inhibition (GI)” value in assay [4], in assay [5], in [8] and in assay [12] was “inactive” throughout. The “growth inhibition (GI)” value in [11] is “Active”.

Turning to `CCCCCCCCCCCN1c2nccc[n+]2C[C@@]1(O)c1ccccc1.[Br-]`, the IC50 in assay [1] was more than 800 µM; in [3], 24.6 µM. Besides, the “growth inhibition (GI)” value in assay [5] and in assay [11] was “Active” throughout. Besides, the growth inhibition (GI) in assay [2] is more than 25%.

For `CCCNc1ncc(-c2ccc(Cl)c(Cl)c2)[nH]1`, the results for the IC50 in assay [1] and in [3] were 27.7 µM and 10.9 µM, respectively. For the same compound, the “growth inhibition (GI)” value in assay [5] and in assay [8] was “inactive” each time.

With `O[C@@]1(c2ccccc2)C[n+]2cccnc2N1C1CCCCCCC1`, the IC50 in assay [1] was determined as 48.6 µM; in assay [3] it was 58.4 µM. In addition, the “growth inhibition (GI)” value in [4], in assay [5], in assay [6] and in assay [7] was “Active” in each case.

Turning to `CCCCCNc1ncc(-c2ccc(Br)cc2)[nH]1`, the IC50 in [1] stood at 10.2 µM; in assay [3], 3.1 µM. Further, the “growth inhibition (GI)” value in assay [4], in [5] and in [14] was “inactive” in each case. The “growth inhibition (GI)” value in assay [8] and in assay [11] was “Active” throughout.

Consider `Nc1ncc(-c2ccccc2)[nH]1`, for which the “growth inhibition (GI)” value in assay [15], in assay [4], in [5] and in assay [6] was “inactive” throughout.

`CCCCCCCCNc1ncc(-c2ccc(S(C)(=O)=O)cc2)[nH]1`: the IC50 came out at 3.1 µM in assay [1] and 41.8 µM in [3]. Besides, the “growth inhibition (GI)” value in assay [4], in [5], in assay [14] and in assay [7] was “inactive” in each case.

On to `CCCCNc1ncc(-c2ccc(Br)cc2)[nH]1`, for which the IC50 was found to be 9.8 µM in [1] and 7.1 µM in [3]. In addition, the “growth inhibition (GI)” value in assay [4], in [5], in assay [8] and in assay [14] was “inactive” each time.

Consider `Brc1ccc(-c2cnc(NC3CCCC3)[nH]2)cc1`, for which the IC50 in assay [1] came out at 7.2 µM; in [3], 12.1 µM. Also, the “growth inhibition (GI)” value in assay [4], in assay [5], in assay [8] and in assay [14] was “inactive” in each case.

For the compound `O[C@@]1(c2ccc(Cl)cc2)C[n+]2cccnc2N1C1CCCC1`, the values for the IC50 in assay [1] and in [3] were 41.9 µM and 41.8 µM, respectively. Besides, the “growth inhibition (GI)” value in [4], in assay [5], in [6] and in [7] was “Active” each time.

On to `CCCCCNc1ncc(-c2ccc(Cl)c(Cl)c2)[nH]1`, for which the IC50 in assay [1] was 0.7 µM; in assay [3], 2.2 µM. Further, the “growth inhibition (GI)” value in assay [4] and in assay [12] was “inactive” throughout.

On to `Clc1ccc(-c2cnc(NC3CCCC3)[nH]2)cc1Cl`, for which the values for the IC50 in [1] and in assay [3] were 7.9 µM and 5.7 µM, respectively. The “growth inhibition (GI)” value in assay [4], in assay [5], in assay [8] and in assay [10] was “inactive” each time.

On to `CC(C)CNc1ncc(-c2ccccc2)[nH]1`, for which the IC50 is 1.2 µM in [1] and 4.9 µM in [3]. Moreover, the “growth inhibition (GI)” value in assay [4], in assay [5], in assay [11] and in assay [12] was “inactive” throughout.

As for `CCCCNc1ncc(-c2ccc(F)cc2)[nH]1`, the figures for the IC50 in assay [1] and in assay [3] were 10.8 µM and 15.5 µM, respectively. The “growth inhibition (GI)” value in assay [4], in [5], in assay [10] and in assay [7] was “inactive” each time.

Regarding `CCCCCCCCCCCCN1c2nccc[n+]2C[C@@]1(O)c1ccccc1.[Br-]`, the IC50 in [1] was more than 800 µM; in [3], 27.5 µM. The “growth inhibition (GI)” value in assay [5] and in [11] was “Active” throughout. The growth inhibition (GI) in assay [2] was more than 25%.

As to `CSc1ccc(-c2cnc(NC3CCCCC3)[nH]2)cc1`, the IC50 stood at 15.8 µM in assay [1] and 191 µM in assay [3]. In addition, the “growth inhibition (GI)” value in [4] and in [14] was “inactive” each time.

Take `Nc1ncc(-c2ccc(Br)cc2)[nH]1`: the “growth inhibition (GI)” value in assay [4] and in [16] was “inactive” each time. In addition, the “growth inhibition (GI)” value in [10] is “Active”.
